ChEMBL document CHEMBL1125552, “Synthesis and biological evaluation of novel potent antagonists of the bombesin/gastrin releasing peptide receptor” (1992)
Where a SMILES comes first, the peptide text is derived from it. The star is where a group is joined. X1 = CSCC[C@H](NC[C@H](CC(C)C)N*)C(N)=O; X2 = CC(=O)NC[C@H](CC(C)C)N*; For = O=C*

How the values were obtained:
Type in all cases: functional
[1] = biological target: Gastrin-releasing peptide receptor (Rattus norvegicus) (UniProt P52500); assay: Tested for the inhibition of Bombesin-stimulated amylase release at 5 uM concentration in rat pranceatic acini
Gastrin-releasing peptide receptor (Rattus norvegicus), sequence (P52500 whole entry): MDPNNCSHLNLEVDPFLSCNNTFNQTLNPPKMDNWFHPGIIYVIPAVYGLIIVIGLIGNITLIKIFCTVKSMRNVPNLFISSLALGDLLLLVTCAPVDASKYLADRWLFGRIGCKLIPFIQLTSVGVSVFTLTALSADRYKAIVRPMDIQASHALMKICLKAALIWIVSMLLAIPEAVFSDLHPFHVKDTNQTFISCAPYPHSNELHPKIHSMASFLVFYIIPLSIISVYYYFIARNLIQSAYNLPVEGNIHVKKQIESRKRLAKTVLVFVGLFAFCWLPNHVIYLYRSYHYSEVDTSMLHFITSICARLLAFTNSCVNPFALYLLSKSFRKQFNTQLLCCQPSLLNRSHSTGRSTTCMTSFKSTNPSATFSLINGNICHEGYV
Summary of the method: (§1)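 Dispersed rat pancreatic acini prepared by collagenase digestion (300 units/20 mL), washed through 4% BSA. Incubated 30 min at 37 °C under 100% oxygen in HEPES buffer (pH 7.4) with 0.5 mM CaCl₂, 1% albumin and trypsin inhibitor, with peptide plus 0.2 nM BN. Amylase (Phadebas test) released, as percent of initial acinar content, normalized to BN alone; triplicate measurements.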

[2] = biological target: Gastrin-releasing peptide receptor (Rattus norvegicus) (UniProt P52500); assay: Tested for the inhibition of Bombesin-stimulated amylase release at 5 uM concentration in the presence of 0.2 nM of bombesin in rat pranceatic acini; summary of the method: as §1
[3] = biological target: Gastrin-releasing peptide receptor (Rattus norvegicus) (UniProt P52500); assay: Tested for the inhibition of Bombesin-stimulated amylase release at 50 nM concentration in the presence of 0.2 nM of bombesin in rat pranceatic acini; summary of the method: as §1
[4] = biological target: Gastrin-releasing peptide receptor (Rattus norvegicus) (UniProt P52500); assay: Tested for the inhibition of Bombesin-stimulated amylase release in the presence of 0.2 nM of bombesin in rat pranceatic acini; summary of the method: as §1
[5] = biological target: Gastrin-releasing peptide receptor (Rattus norvegicus) (UniProt P52500); assay: Tested for the inhibition of bombesin-stimulated amylase release in rat pranceatic acini; summary of the method: as §1
[6] = biological target: Gastrin-releasing peptide receptor (Rattus norvegicus) (UniProt P52500); assay: Tested for the inhibition of Bombesin-stimulated amylase release at 50 nM concentration in rat pranceatic acini; summary of the method: as §1

CC(=O)NC[C@H](CC(C)C)NC(=O)[C@H](Cc1c[nH]cn1)NC(=O)CNC(=O)[C@@H](NC(=O)[C@H](C)NC(=O)[C@H](Cc1c[nH]c2ccccc12)NC(=O)[C@H](Cc1c[nH]cn1)NC(=O)[C@@H](N)CCC(N)=O)C(C)C (H-QHWAVGH-X2)
Release [1]: 3.6% | Release [2]: 8.2% | Release [3]: 14.5% | Release [4]: 14.4% | Release [5]: 3.6%

CSCC[C@@H](C(N)=O)N(C=O)C[C@H](CC(C)C)NC(=O)[C@H](Cc1c[nH]cn1)NC(=O)CNC(=O)[C@@H](NC(=O)[C@H](C)NC(=O)[C@H](Cc1c[nH]c2ccccc12)NC(=O)[C@H](Cc1c[nH]cn1)NC(=O)[C@H](N)Cc1ccccc1)C(C)C
Release [1]: 10.3% | Release [2]: 13% | Release [4]: 10.4% | Release [5]: 3.7%

CC(=O)NC[C@H](CC(C)C)NC(=O)[C@H](Cc1c[nH]cn1)NC(=O)CNC(=O)[C@@H](NC(=O)[C@H](C)NC(=O)[C@H](Cc1c[nH]c2ccccc12)NC(=O)[C@H](Cc1c[nH]cn1)NC(=O)[C@H](CCC(N)=O)NC(C)=O)C(C)C (Ac-QHWAVGH-X2)
Release [1]: 3.6% | Release [2]: 4% | Release [3]: 12.2% | Release [4]: 15.9% | Release [5]: 3.1%

CSCC[C@@H](C(N)=O)N(C=O)C[C@H](CC(C)C)NC(=O)[C@H](Cc1c[nH]cn1)NC(=O)CNC(=O)[C@@H](NC(=O)[C@H](C)NC(=O)[C@H](Cc1c[nH]c2ccccc12)NC(=O)[C@H](Cc1c[nH]cn1)NC(=O)[C@H](CC(N)=O)NC(=O)CN)C(C)C
Release [1]: 9.2% | Release [2]: 13.1% | Release [4]: 9.4% | Release [5]: 3.5%

CN[C@@H](Cc1ccccc1)C(=O)N[C@@H](Cc1c[nH]cn1)C(=O)N[C@@H](Cc1c[nH]c2ccccc12)C(=O)N[C@@H](C)C(=O)N[C@H](C(=O)NCC(=O)N[C@@H](Cc1c[nH]cn1)C(=O)N[C@@H](CC(C)C)CN(C=O)[C@@H](CCSC)C(N)=O)C(C)C
Release [1]: 9% | Release [2]: 9.9% | Release [4]: 9.4% | Release [5]: 3.5%

CCCCC[C@H](CC(C)C)NC(=O)[C@H](Cc1c[nH]cn1)NC(=O)CNC(=O)[C@@H](NC(=O)[C@H](C)NC(=O)[C@H](Cc1c[nH]c2ccccc12)NC(=O)[C@@H](Cc1c[nH]cn1)NC(=O)C(C)(C)C)C(C)C
Release [1]: 6% | Release [2]: 6.3% | Release [6]: 5.1% | Release [3]: 6.3% | Release [4]: 17.4% | Release [5]: 5.3%

CC(=O)NC[C@H](CC(C)C)NC(=O)[C@H](Cc1c[nH]cn1)NC(=O)CNC(=O)[C@@H](NC(=O)[C@H](C)NC(=O)[C@H](Cc1c[nH]c2ccccc12)NC(=O)[C@H](Cc1c[nH]cn1)NC(=O)[C@H](N)Cc1ccccc1)C(C)C
Release [1]: 3% | Release [2]: 3.4% | Release [3]: 9% | Release [4]: 15.7% | Release [5]: 3%

CC(=O)NC[C@H](CC(C)C)NC(=O)[C@H](Cc1c[nH]cn1)NC(=O)CNC(=O)[C@@H](NC(=O)[C@H](C)NC(=O)[C@H](Cc1c[nH]c2ccccc12)NC(=O)[C@H](CCC(N)=O)NC(=O)[C@H](N)Cc1ccccc1)C(C)C
Release [2]: 3.6% | Release [3]: 10.3% | Release [4]: 14.6% | Release [5]: 3.3%

CSCC[C@H](NC[C@H](CC(C)C)NC(=O)[C@H](Cc1c[nH]cn1)NC(=O)CNC(=O)[C@@H](NC(=O)[C@H](C)NC(=O)[C@H](Cc1c[nH]c2ccccc12)NC(=O)[C@H](N)Cc1ccccc1)C(C)C)C(N)=O
Release [1]: 5.7% | Release [2]: 13.1% | Release [6]: 5.3% | Release [3]: 19.6% | Release [4]: 18.3% | Release [5]: 5.3%

CSCC[C@@H](C(N)=O)N(C=O)C[C@H](CC(C)C)NC(=O)[C@H](Cc1c[nH]cn1)NC(=O)CNC(=O)[C@@H](NC(=O)[C@H](C)NC(=O)[C@H](Cc1c[nH]c2ccccc12)NC(=O)[C@H](Cc1c[nH]cn1)NC(=O)[C@@H](Cc1ccccc1)NC(=O)CN)C(C)C
Release [1]: 13.3% | Release [2]: 11.6% | Release [4]: 10.4% | Release [5]: 3.7%

CC(=O)NC[C@H](CC(C)C)NC(=O)[C@H](Cc1c[nH]cn1)NC(=O)CNC(=O)[C@@H](NC(=O)[C@H](C)NC(=O)[C@H](Cc1cn(C=O)c2ccccc12)NC(=O)[C@H](Cc1c[nH]cn1)NC(=O)[C@H](N)Cc1ccccc1)C(C)C
Release [1]: 3.1% | Release [2]: 4.8% | Release [3]: 16.2% | Release [4]: 20.3% | Release [5]: 3.2%

CC(=O)NC[C@H](CC(C)C)NC(=O)[C@H](Cc1c[nH]cn1)NC(=O)CNC(=O)[C@@H](NC(=O)[C@H](C)NC(=O)[C@H](Cc1c[nH]c2ccccc12)NC(=O)[C@H](Cc1c[nH]cn1)NC(=O)[C@@H](Cc1ccccc1)NC(C)=O)C(C)C
Release [1]: 3.6% | Release [2]: 3.7% | Release [3]: 16.7% | Release [4]: 20.2% | Release [5]: 2.9%

CC(=O)NC[C@H](CC(C)C)NC(=O)[C@H](Cc1c[nH]cn1)NC(=O)CNC(=O)[C@@H](NC(=O)[C@H](C)NC(=O)[C@H](Cc1c[nH]c2ccccc12)NC(=O)[C@H](CCC(N)=O)NC(=O)[C@@H](Cc1ccccc1)NC(C)=O)C(C)C
Release [2]: 4.3% | Release [3]: 14.8% | Release [4]: 16.5% | Release [5]: 3%

CC(C)C[C@@H](CN[C@@H](CC(C)C)C(N)=O)NC(=O)[C@H](Cc1c[nH]cn1)NC(=O)CNC(=O)[C@@H](NC(=O)[C@H](C)NC(=O)[C@H](Cc1c[nH]c2ccccc12)NC(=O)[C@H](CCC(N)=O)NC(=O)[C@H](CC(N)=O)NC(=O)CNC(=O)[C@H](CC(C)C)NC(=O)[C@H](CCCN=C(N)N)NC(=O)[C@H](CCC(N)=O)NC(=O)[C@@H]1CCC(=O)N1)C(C)C
Release [1]: 2.7% | Release [2]: 6.2% | Release [6]: 3% | Release [3]: 11.6% | Release [4]: 17.4% | Release [5]: 2.8%

CC(=O)NC[C@H](CC(C)C)NC(=O)[C@H](Cc1c[nH]cn1)NC(=O)CNC(=O)[C@@H](NC(=O)[C@H](C)NC(=O)[C@H](Cc1cn(C=O)c2ccccc12)NC(=O)[C@H](Cc1c[nH]cn1)NC(=O)[C@H](CCC(N)=O)NC(C)=O)C(C)C (Ac-QHW(For)AVGH-X2)
Release [2]: 12.5% | Release [3]: 15.8% | Release [4]: 16% | Release [5]: 3.2%

CN[C@H](Cc1ccccc1)C(=O)N[C@@H](Cc1c[nH]cn1)C(=O)N[C@@H](Cc1c[nH]c2ccccc12)C(=O)N[C@@H](C)C(=O)N[C@H](C(=O)NCC(=O)N[C@@H](Cc1c[nH]cn1)C(=O)N[C@@H](CC(C)C)CN(C=O)[C@@H](CCSC)C(N)=O)C(C)C
Release [1]: 9.1% | Release [2]: 12.9% | Release [4]: 9.4% | Release [5]: 3.5%

CSCC[C@H](NC[C@H](CC(C)C)NC(=O)[C@H](Cc1c[nH]cn1)NC(=O)CNC(=O)[C@@H](NC(=O)[C@H](C)NC(=O)[C@H](Cc1c[nH]c2ccccc12)NC(=O)[C@H](CC(N)=O)NC(=O)CN)C(C)C)C(N)=O
Release [1]: 6.5% | Release [2]: 24.5% | Release [6]: 7.6% | Release [3]: 22.7% | Release [4]: 19.3% | Release [5]: 5.1%

CSCC[C@H](NC[C@H](CC(C)C)NC(=O)[C@H](Cc1c[nH]cn1)NC(=O)CNC(=O)[C@@H](NC(=O)[C@H](C)NC(=O)[C@@H](N)Cc1c[nH]c2ccccc12)C(C)C)C(N)=O (H-WAVGH-X1)
Release [1]: 5.3% | Release [2]: 18.1% | Release [6]: 5.4% | Release [3]: 20.8% | Release [4]: 17.6% | Release [5]: 4.9%

CN[C@H](Cc1ccccc1)C(=O)N[C@@H](Cc1c[nH]c2ccccc12)C(=O)N[C@@H](C)C(=O)N[C@H](C(=O)NCC(=O)N[C@@H](Cc1c[nH]cn1)C(=O)N[C@H](CN[C@@H](CCSC)C(N)=O)CC(C)C)C(C)C
Release [1]: 12.2% | Release [2]: 14.3% | Release [6]: 7.2% | Release [3]: 16% | Release [4]: 21.2% | Release [5]: 6.4%

CSCC[C@H](NC[C@H](CC(C)C)NC(=O)[C@H](Cc1c[nH]cn1)NC(=O)CNC(=O)[C@@H](NC(=O)[C@H](C)NC(=O)[C@H](Cc1c[nH]c2ccccc12)NC(C)=O)C(C)C)C(N)=O (Ac-WAVGH-X1)
Release [1]: 4.7% | Release [2]: 16.1% | Release [6]: 4.7% | Release [3]: 17.9% | Release [4]: 17.8% | Release [5]: 4.8%
